ChEMBL document CHEMBL1125330, “N-substituted pyrazino[2,3-c][1,2,6]thiadiazine 2,2-dioxides. A new class of diuretics” (J Med Chem, 1992)

What was measured:
Rattus norvegicus [1] = experiment: Mean potassium excretion in rats when compound administered at 80 mg/kg po and vehicle dosed at 297.03 umol/kg; type: ADME, organism-based; set-up: dose 80 mg/kg, route oral; details: in vivo
Outline: (§1)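 Male Sprague-Dawley rats (HC/CFY, 175-200 g) fasted and water-deprived 18 h before and during the test. Dosed by gavage at 2.5-160 mg/kg in 1% carboxymethyl cellulose/0.1% Tween 80, 0.5 mL/100 g bw. Immediately hydrated with water (2.5 mL/100 g bw, po). Urine collected 6 h in metabolic cages; Na+ and K+ by flame photometry; mean mequiv/6 h/kg bw; nonpaired Student t-test.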

Rattus norvegicus [2] = experiment: Mean potassium excretion in rats when compound administered at 0 mg/kg po and vehicle dosed at 0 umol/kg; type: ADME, organism-based; set-up: dose 0 mg/kg, route oral; details: in vivo
Outline: (§2)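 Male Sprague-Dawley rats (HC/CFY, 175-200 g), no food or water for 18 h before and during the test. Single gavage dose (2.5-160 mg/kg; vehicle 1% carboxymethyl cellulose/0.1% Tween 80, 0.5 mL/100 g bw), then distilled water 2.5 mL/100 g bw po. Individual metabolic cages, 6 h urine. K+ by flame photometry, Cl- colorimetric, as mequiv/6 h/kg bw; unpaired Student t-test vs control.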

Rattus norvegicus [3] = experiment: Urinary sodium 6 hr after the compound was administered 100 mg/kg po in rat; type: ADME, organism-based, Urine; set-up: dose 100 mg/kg, route oral; details: in vivo
Outline: (§3)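 Onset and duration study in fasted, water-loaded male Sprague-Dawley rats housed two per metabolic cage, six pairs per group. Single oral dose given, then water 2.5 mL/100 g po. Urine volume and sodium (flame photometry) measured over 0-1, 1-2, 2-3, 3-4 and 4-6 h intervals. Mean values compared with vehicle by Student t-test.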

Rattus norvegicus [4] = experiment: Mean urinary output in rats when compound administered at 80 mg/kg po and vehicle dosed at 297.03 umol/kg; type: ADME, organism-based, Urine; set-up: dose 80 mg/kg, route oral; details: in vivo
Outline: (§4)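 Water-loaded male Sprague-Dawley rats (HC/CFY, 175-200 g) fasted and without water for 18 h. Oral gavage of 2.5-160 mg/kg in 1% CMC with 0.1% Tween 80, then distilled water 2.5 mL/100 g po. Urine collected 6 h in metabolic cages, mean output in mL/6 h/kg bw. Unpaired Student t-test against vehicle; dose-response by linear regression.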

Rattus norvegicus [5] = experiment: Urinary sodium 1 hr after the compound was administered 100 mg/kg po in rat; type: ADME, organism-based, Urine; set-up: dose 100 mg/kg, route oral; details: in vivo; outline: as §3
Rattus norvegicus [6] = experiment: Mean urinary output in rats when compound administered at 40 mg/kg po and vehicle dosed at 148.52 umol/kg; type: ADME, organism-based, Urine; set-up: dose 40 mg/kg, route oral; details: in vivo; outline: as §4
Rattus norvegicus [7] = experiment: Mean urinary output in rats when compound administered at 160 mg/kg po and vehicle dosed at 594.07 umol/kg; type: ADME, organism-based, Urine; set-up: dose 160 mg/kg, route oral; details: in vivo; outline: as §4
Rattus norvegicus [8] = experiment: Post dosing time interval of maximum activity; type: functional
Outline: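 Interval of peak activity taken from timed urine collections (0-1, 1-2, 2-3, 3-4, 4-6 h) after a single oral dose in water-loaded fasted rats, […]. Urine volume and Na+ excretion followed over time.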

Rattus norvegicus [9] = experiment: Mean Chlorine excretion in rats when compound administered at 20 mg/kg po and vehicle dosed at 74.26 umol/kg; type: ADME, organism-based; set-up: dose 20 mg/kg, route oral; details: in vivo; outline: as §2
Rattus norvegicus [10] = experiment: Mean Chlorine excretion in rats when compound administered at 80 mg/kg po and vehicle dosed at 297.03 umol/kg; type: ADME, organism-based; set-up: dose 80 mg/kg, route oral; details: in vivo; outline: as §2
Rattus norvegicus [11] = experiment: Mean urinary output in rats when compound administered at 2.5 mg/kg po and vehicle dosed at 9.28 umol/kg; type: ADME, organism-based, Urine; set-up: dose 2.5 mg/kg, route oral; details: in vivo; outline: as §4
Rattus norvegicus [12] = experiment: Mean urinary output in rats when compound administered at 0 mg/kg po and vehicle dosed at 0 umol/kg; type: ADME, organism-based, Urine; set-up: dose 0 mg/kg, route oral; details: in vivo; outline: as §4
Rattus norvegicus [13] = experiment: Mean potassium excretion in rats when compound administered at 40 mg/kg po and vehicle dosed at 148.52 umol/kg; type: ADME, organism-based; set-up: dose 40 mg/kg, route oral; details: in vivo; outline: as §2
Rattus norvegicus [14] = experiment: Mean Chlorine excretion in rats when compound administered at 160 mg/kg po and vehicle dosed at 594.07 umol/kg; type: ADME, organism-based; set-up: dose 160 mg/kg, route oral; details: in vivo; outline: as §2
Rattus norvegicus [15] = experiment: Mean Chlorine excretion in rats when compound administered at 10 mg/kg po and vehicle dosed at 37.13 umol/kg; type: ADME, organism-based; set-up: dose 10 mg/kg, route oral; details: in vivo; outline: as §2
Rattus norvegicus [16] = experiment: Mean urinary output in rats when compound administered at 5 mg/kg po and vehicle dosed at 18.56 umol/kg; type: ADME, organism-based, Urine; set-up: dose 5 mg/kg, route oral; details: in vivo; outline: as §4
Rattus norvegicus [17] = species on record: Rattus norvegicus; experiment: Dose required to produce increase in 200 % in urine production vs control groups; type: functional
Outline: (§5)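 Male Sprague-Dawley rats (HC/CFY, 175-200 g), fasted and water-deprived 18 h before and during the test. Compound dosed by gavage in 1% carboxymethyl cellulose/0.1% Tween 80, then water load 2.5 mL/100 g bw po. Urine collected 6 h in metabolic cages; Na+ by flame photometry. Effective doses vs vehicle controls derived by linear regression of dose-response data.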

Rattus norvegicus [18] = experiment: Mean sodium excretion in rats when compound administered at 80 mg/kg po and vehicle dosed at 297.03 umol/kg; type: ADME, organism-based; set-up: dose 80 mg/kg, route oral; details: in vivo; outline: as §1
Rattus norvegicus [19] = experiment: Mean sodium excretion in rats when compound administered at 2.5 mg/kg po and vehicle dosed at 9.28 umol/kg; type: ADME, organism-based; set-up: dose 2.5 mg/kg, route oral; details: in vivo; outline: as §1
Rattus norvegicus [20] = experiment: Mean potassium excretion in rats when compound administered at 20 mg/kg po and vehicle dosed at 74.26 umol/kg; type: ADME, organism-based; set-up: dose 20 mg/kg, route oral; details: in vivo; outline: as §2
Rattus norvegicus [21] = experiment: Mean potassium excretion in rats when compound administered at 2.5 mg/kg po and vehicle dosed at 9.28 umol/kg; type: ADME, organism-based; set-up: dose 2.5 mg/kg, route oral; details: in vivo; outline: as §2
Rattus norvegicus [22] = experiment: Volume of urine 6 hr after the compound was administered 100 mg/kg po in rat; type: ADME, organism-based; set-up: dose 100 mg/kg, route oral; details: in vivo
Outline: (§6)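 Onset/duration protocol: male Sprague-Dawley rats (HC/CFY, 175-200 g), food and water withdrawn for 18 h before and during the test. Single gavage dose in 1% carboxymethyl cellulose/0.1% Tween 80 (0.5 mL/100 g bw), then distilled water load (2.5 mL/100 g bw po). Two rats per metabolic cage, six pairs per group. Urine collected at 0-1, 1-2, 2-3, 3-4 and 4-6 h; Na+ by flame photometry. Vehicle controls; nonpaired Student t-test.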

Rattus norvegicus [23] = experiment: Mean Chlorine excretion in rats when compound administered at 40 mg/kg po and vehicle dosed at 148.52 umol/kg; type: ADME, organism-based; set-up: dose 40 mg/kg, route oral; details: in vivo; outline: as §2
[24] = Acute toxicity in mice when given po; type: organism-based; details: mouse, in vivo, read-out: DL50 (the source's name)
Outline: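 Male Swiss mice (SPF, HC/CFLP strain, 20–25 g), oral dosing; mortality followed over 15 days; LD50 derived by the Litchfield and Wilcoxon method.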

Rattus norvegicus [25] = experiment: Volume of urine 1 hr after the compound was administered 100 mg/kg po in rat; type: ADME, organism-based; set-up: dose 100 mg/kg, route oral; details: in vivo; outline: as §6
Rattus norvegicus [26] = experiment: Mean sodium excretion in rats when compound administered at 0 mg/kg po and vehicle dosed at 0 umol/kg; type: ADME, organism-based; set-up: dose 0 mg/kg, route oral; details: in vivo; outline: as §1
Rattus norvegicus [27] = experiment: Mean urinary output in rats when compound administered at 10 mg/kg po and vehicle dosed at 37.13 umol/kg; type: ADME, organism-based, Urine; set-up: dose 10 mg/kg, route oral; details: in vivo; outline: as §4
[28] = Ratio of Na+ to K+ excretion at dose; type: ADME
Outline: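 Water-loaded fasted male Sprague-Dawley rats dosed orally in CMC/Tween 80 vehicle and hydrated with water 2.5 mL/100 g. Na+ and K+ in urine pooled over 6 h measured by flame photometry. Na+/K+ excretion ratio computed for each dose; Student t-test against control.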

Rattus norvegicus [29] = experiment: Mean sodium excretion in rats when compound administered at 10 mg/kg po and vehicle dosed at 37.13 umol/kg; type: ADME, organism-based; set-up: dose 10 mg/kg, route oral; details: in vivo; outline: as §1
Rattus norvegicus [30] = species on record: Rattus norvegicus; experiment: Dose required to produce increase in 50 % in urine production vs control groups; type: functional; details: Rattus norvegicus, Urine; outline: as §5
Rattus norvegicus [31] = experiment: Urinary sodium 4 hr after the compound was administered 100 mg/kg po in rat; type: ADME, organism-based, Urine; set-up: dose 100 mg/kg, route oral; details: in vivo; outline: as §3

In the case of CCc1nc2c(nc1C)C(N)=NS(=O)(=O)N2CC, the K (Rattus norvegicus [1]) is reported as 2.06 m equiv 6hr-1 kg-1 (body weight)-1, the K (Rattus norvegicus [2]) is reported as 0.49 m equiv 6hr-1 kg-1 (body weight)-1 and the “Urinary Na+” value (Rattus norvegicus [3]) is reported as 0.16 m equiv. For the same molecule, the V (Rattus norvegicus [4]) was 62.99 ml 6hr-1 (kg of body weight)-1, the “Urinary Na+” value (Rattus norvegicus [5]) was 0.15 m equiv and the V (Rattus norvegicus [6]) was 59.12 ml 6hr-1 (kg of body weight)-1. For the same molecule, the V (Rattus norvegicus [7]) was 74.26 ml 6hr-1 (kg of body weight)-1, the Time (Rattus norvegicus [8]) was 2 h and the Cl- (Rattus norvegicus [9]) was 3.99 m equiv 6hr-1 kg-1 (body weight)-1. For the same molecule, the Cl- (Rattus norvegicus [10]) was 8.04 m equiv 6hr-1 kg-1 (body weight)-1, the V (Rattus norvegicus [11]) was 20.52 ml 6hr-1 (kg of body weight)-1 and the V (Rattus norvegicus [12]) was 21.96 ml 6hr-1 (kg of body weight)-1. The K (Rattus norvegicus [13]) was 1.25 m equiv 6hr-1 kg-1 (body weight)-1, the Cl- (Rattus norvegicus [14]) was 9.28 m equiv 6hr-1 kg-1 (body weight)-1 and the Cl- (Rattus norvegicus [15]) was 2.67 m equiv 6hr-1 kg-1 (body weight)-1. For the same molecule, the V (Rattus norvegicus [16]) was 25.06 ml 6hr-1 (kg of body weight)-1, the ED200 (Rattus norvegicus [17]) was 87.61 mg/kg and the Na (Rattus norvegicus [18]) was 5.1 m equiv 6hr-1 kg-1 (body weight)-1. The Na (Rattus norvegicus [19]) was 0.45 m equiv 6hr-1 kg-1 (body weight)-1, the K (Rattus norvegicus [20]) was 0.63 m equiv 6hr-1 kg-1 (body weight)-1 and the K (Rattus norvegicus [21]) was 0.46 m equiv 6hr-1 kg-1 (body weight)-1. For the same molecule, the Urine volume (Rattus norvegicus [22]) was 1.99 mL, the Cl- (Rattus norvegicus [23]) was 6.37 m equiv 6hr-1 kg-1 (body weight)-1 and the LD50 [24] was 1840 mg/kg. For the same molecule, the Urine volume (Rattus norvegicus [25]) was 1.84 mL, the Na (Rattus norvegicus [26]) was 0.43 m equiv 6hr-1 kg-1 (body weight)-1 and the V (Rattus norvegicus [27]) was 32.6 ml 6hr-1 (kg of body weight)-1. The Ratio [28] was 2.43 [middle of 8 runs], the Na (Rattus norvegicus [29]) was 1.21 m equiv 6hr-1 kg-1 (body weight)-1 and the ED50 (Rattus norvegicus [30]) was 9.17 mg/kg. For the same molecule, the “Urinary Na+” value (Rattus norvegicus [31]) was 0.27 m equiv.
